Compound activity from PubChem.
This is a sample that favours compounds with a hit; in the whole collection about 1.3% have one here.
HCV core dimer = inhibitors of HCV core protein dimerization, primary screen, biochemical, TR-FRET, high-throughput; TR-FRET GST/Flag-core106 dimerization, 1536-well; inhibition, % at 5 µM; hit rate 0.33% among 300,000; AID 1899, 2009;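 active = inhibition above the mean of all tested compounds plus 3 SD, set per screening campaign, cut at about 45% in these data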
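assay system = GST-tagged and Flag-tagged HCV core protein residues 1-106 | controls = unlabelled core106 and no-GST-core106 wells | incubation = compound-protein-antibody incubation 4 h at 22.5 °C | probe or stimulus = Eu donor and XL665 acceptor anti-tag antibodies | read-out = % inhibition based on acceptor/donor emission ratio | signal = TR-FRET 671 and 617 nm emission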
TbMetRS inhib = T. brucei MetRS inhibitors, primary screen, biochemical, luminescence; methionyl-tRNA synthetase (Trypanosoma brucei brucei); purified T. brucei MetRS, ATP depletion, Kinase-Glo luminescence; inhibition, % at 11.9 µM; hit rate 0.4% among 360,000;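 active = inhibition above a per-plate cutoff of the control wells' mean inhibition plus 3 SD, cut at about 5.5% in these data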;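 also: 0% = DMSO wells median and 100% = median of wells with control inhibitor compound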
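Dosing: 11.9 µM single point; system: parasite MetRS enzyme; technique: luminescence of leftover ATP; times: 15 min enzyme-compound preincubation, 2 h reaction, 10 min detection, 25 °C; replicates: each compound tested once; read-out basis: percent inhibition relative to median high and low control wells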
NS3 helicase inh = inhibitors of HCV NS3 helicase, primary screen, biochemical, Cy5 molecular beacon fluorescence; Hepatitis C virus NS3 helicase; hit rate 0.56% among 290,000; inhibition, % at 10.9 µM; NS3 helicase DNA unwinding;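 active = inhibition above the mean of all tested compounds plus 3 SD, set per campaign, cut at about 35% in these data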;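 also: 0% = DMSO wells and 100% = thioflavine S control wells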
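System: HCV NS3 helicase fragment; control set: DMSO and thioflavine S; technique: Cy5 fluorescence at 0 and 60 min, beacon hairpin quenching; reagent: beacon DNA duplex substrate plus ATP; replicates: singlicate; schedule: 1 h reaction at 25 °C, ATP-initiated; medium: MOPS buffer pH 6.5 with MgCl2, DTT, Tween20, BSA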
Hep lipid drop = inhibitors of hepatocyte lipid droplet formation, primary screen, imaging, high-throughput imaging, BODIPY stain; inhibition, % at 6.5 µM; AML12 mouse hepatocytes, oleate lipid droplets; hit rate 0.4% among 240,000;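 active = lipid droplet intensity inhibited by at least 50%, with more than 500 cells counted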
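Test system: AML12 hepatocytes (mouse); reagent: oleate loading, 100 µM; dosing: one dose, 6.5 µM compound; incubation: overnight exposure; signal: fluorescence imaging, 20x objective, two fields per well; read-out basis: % inhibition of corrected integrated BODIPY droplet signal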
Lipid drop inh = hepatocyte lipid droplet accumulation inhibitors, confirmation, imaging, AML12 mouse hepatocytes, single concentration, high-content | shares compounds with Hep lipid drop | BODIPY lipid droplet imaging; droplets induced with 100 µM oleic acid | inhibition, % at 5.2 µM | hit rate 65% among 870 | AID 463183, 2010;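 active = inhibition of lipid droplet metric at least 50%, with more than 300 cells in each of four replicates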;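 also: plate controls were DMSO with oleic acid for no effect and 5 µM Triacsin-C for full effect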
AML12 tox img = AML12 hepatocyte cytotoxicity, counter-screen for hepatic lipid droplet formation project, imaging, DAPI nuclear morphology imaging | z-score at 5 µM | hit rate 3% among 870 | AID 463200, 2010 | shares compounds with Hep lipid drop | AML12 mouse hepatocytes; hits give high values; cells fed 100 µM oleate overnight; in the data active = z-score above about 6.3;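 also: compound exposure lasted overnight at 37 °C before fixation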
AML12 tox ATP = AML12 hepatocyte cytotoxicity, confirmation, cytotoxicity control for hepatic lipid droplet formation project, cell-based, single concentration | shares compounds with Hep lipid drop | cytotoxicity, % at 50 µM | AML12 mouse hepatocyte viability, ATP luminescence; cells loaded with 100 µM oleic acid | 530 tested, under 10 active | AID 463219, 2010;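 active = cytotoxicity above 50% in each of four replicates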;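 also: compound exposure lasted overnight at 37 °C before the ATP read; 0% = DMSO-treated cells and 100% = wells with no cells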
* hit, by the source's call; / = no result given.

SMILES	HCV core dimer	TbMetRS inhib	NS3 helicase inh	Hep lipid drop	Lipid drop inh	AML12 tox img	others
CC(C)Cn1c(N)c(C(=O)COC(=O)c2cc(C3CC3)nc3ccccc23)c(=O)n(C)c1=O	3	/	-48	74*	85*	0.016
O=C(CCNC(=O)C1CCN(S(=O)(=O)c2ccccc2)CC1)NCCc1ccc(Cl)cc1	-1	-1	-20	11	/	/
CC1(c2nc3ccccc3[nH]2)c2ccccc2C(=O)N1C1CC1 (stereo not drawn)	/	1	/	/	/	/
Cc1ccc(-n2nc3c(=O)n(CC(=O)NC(C)CCc4ccccc4)nc(C)c3c2C)cc1 (stereo not drawn)	15	0	3	88*	77*	-0.48	AML12 tox ATP=5
Cc1cccc(NC2=C(NCCO)C(=O)c3ccccc3C2=O)c1	-41	1	-5	89*	97*	0.31	AML12 tox ATP=22
CCOC(=O)c1c(NC(=O)CC2SC(N)=NC2=O)sc(C)c1C (stereo not drawn)	5	-1	4	2	/	/
c1ccc(NCc2ccncc2)cc1	1	-1	2	55*	4	0.77
Cc1ccc(C)c(OCCC(=O)NCCc2ccc(Cl)cc2)c1	-2	0	-9	-3	/	/
Cc1ccc(-n2nnnc2SCC(=O)Nc2ncc(Cc3ccccc3Cl)s2)cc1	-1	0	14	79*	104*	0.26	AML12 tox ATP=10
CCCCCCCCn1c(N2CCN(c3cccc(Cl)c3)CC2)nc2c1c(=O)[nH]c(=O)n2C	15	0	3	83*	98*	-1.1	AML12 tox ATP=16
O=C1[C@@H]2Cc3c([nH]c4ccccc34)C(c3ccccc3)N2C(=O)CN1C1CCN(Cc2ccccc2)CC1 (stereo partly drawn)	5	-1	-56	28	/	/
CCCCNC(=O)c1c(N)[nH]c(C(=O)c2ccccc2)c1-c1ccccn1	/	-1	/	/	/	/
CCOc1ccccc1NC(=O)c1cccc(NC(=O)C2CCCC2)c1	6	0	-5	63*	95*	0.46	AML12 tox ATP=4
CC1(C(=O)NCC2CC2)Cc2c(-c3cccc(C(F)(F)F)c3)ccnc2O1 (stereo not drawn)	/	0	/	/	/	/
CCOc1ccc(CCNC(=O)CN2C(=O)c3cccnc3Oc3ccc(C)cc32)cc1OCC	-1	0	-3	92*	110*	-0.37	AML12 tox ATP=10
C/C(=N\Nc1nc(-c2ccccc2)cs1)c1cccs1	29	-1	10	52*	96*	-1.2	AML12 tox ATP=28
Cc1ccccc1Nc1nnc(SCc2cc([N+](=O)[O-])cc3c2OCOC3)s1	9	-1	-5	38	/	/
CCOc1ccc(CCNC(=O)COC(=O)/C=C/c2ccc(C)o2)cc1OCC	14	0	5	59*	91*	-0.68	AML12 tox ATP=10
CC(C)(C)c1cc(Br)c(O)c(N=Nc2ccc(S(=O)(=O)N3CCOCC3)cc2)c1	11	0	4	56*	102*	-0.35	AML12 tox ATP=18
CCOc1ccc(CCNC(=O)CS(=O)Cc2nc(-c3ccccc3C)oc2C)cc1OCC (stereo not drawn)	-1	0	-3	61*	89*	-0.19	AML12 tox ATP=13
COC(=O)[C@@]12C[C@@H](CC(=O)N3CCOCC3)C(=O)N(CCc3ccc(OC)c(OC)c3)C1=CCC(C)(C)C2	/	-1	/	/	/	/
CC(C)N(C(=O)Cn1cc(SCC(N)=O)c2ccccc21)C(C)C	2	0	16	-9	/	/
CCCOc1ccc(C2=NNC(c3cccs3)=Nc3ccc(OC)cc32)cc1	13	0	3	52*	50	0.17
CC1CCN(C(=O)c2ccc3c(c2NCCO)C(=O)c2ccccc2C3=O)CC1	-23	-1	-5	68*	109*	-0.38	AML12 tox ATP=37
CCc1nc2c(OCc3c(C)noc3C)cccn2c1N(C)C(=O)c1ccccc1F	/	1	/	/	/	/
SMILES	HCV core dimer	TbMetRS inhib	NS3 helicase inh	Hep lipid drop	Lipid drop inh	AML12 tox img	others
COC(=O)c1ccccc1NC(=O)CSc1nnc(-c2cccnc2)n1C	4	0	-7	-1	/	/
COc1cccc(NC2=C(NCCO)C(=O)c3ccccc3C2=O)c1	-72	0	-1	5	/	/
COc1cccc(-c2nnc(SC(C(=O)c3c[nH]c4ccccc34)c3ccccc3)n2C)c1 (stereo not drawn)	17	1	-4	8	/	/
COc1ccc(OC)c(C2c3[nH]c4ccccc4c3C[C@H]3C(=O)N(C4CC4)CC(=O)N23)c1 (stereo partly drawn)	1	0	-1	-1	/	/
O=c1oc2ccccc2cc1-c1csc(NN=C2CCCC2)n1	1	0	7	-2	/	/
CCCSC(=O)N(CC)CC(=O)Nc1c(CC)cccc1CC	-2	-1	-2	64*	90*	-0.2	AML12 tox ATP=16
CCOC(=O)c1csc(-c2ccc(COC(=O)c3ccccc3)o2)n1	/	1	/	/	/	/
CC(C)c1ccccc1-n1c(SCC(=O)c2ccc3c(c2)NC(=O)CO3)nc2ccccc2c1=O	24	-1	0	54*	59	-1.3	AML12 tox ATP=3
CC1=C(C(=O)N2CCOCC2)CC(CC(=O)NCCCN(C)C)C(=O)N1Cc1ccc(F)cc1 (stereo not drawn)	/	0	/	/	/	/
CCCOc1ccc(CNC(=O)c2ccc3nc(N4CCOCC4)sc3c2)cc1	1	0	-2	54*	99*	-0.65	AML12 tox ATP=12
CCCOC(c1ccccc1)(c1ccccc1)C(Oc1nc(C)cc(C)n1)C(=O)O (stereo not drawn)	6	0	16	3	/	/
c1ccc(-c2csc(NNC3=NCCCCC3)n2)cc1	-23	-1	-2	63*	115*	-0.27	AML12 tox ATP=31
COc1cccc(N2CCN(CC(=O)Nc3nnc(-c4ccccc4)s3)CC2)c1	0	-2	-8	59*	95*	0.5	AML12 tox ATP=15
COc1cc(NC(=O)c2ccco2)c(OC)cc1NC(=O)Nc1ccccc1Cl	-3	0	6	82*	114*	0.93	AML12 tox ATP=10
CNc1nc(C)c(C(=O)c2ccc(Cl)cc2)s1	2	-1	6	65*	22	-0.14
COc1cccc(N2CCN(CC(=O)NC3=Nc4ccccc4N=C(C)C3c3ccccc3)CC2)c1 (stereo not drawn)	5	0	-1	-22	/	/
O=C(NCc1ccc(F)cc1)c1cc(C2CCCCN2S(=O)(=O)c2cccs2)on1 (stereo not drawn)	/	0	/	/	/	/
CCOC(=O)N1CCN(c2ccc(Cl)cc2)CC1	-11	-1	6	-31	/	/
